Test results as given in ChEMBL document CHEMBL1155093 (Bioorg Med Chem Lett, 2008).

Tests used:
[1] = molecular target: T1, Nuclear receptor subfamily 1 group I member 2 (Homo sapiens, UniProt O75469); test: Induction of PXR transactivation in HepG2 cells; type: cell-based
T1 sequence (O75469 whole entry): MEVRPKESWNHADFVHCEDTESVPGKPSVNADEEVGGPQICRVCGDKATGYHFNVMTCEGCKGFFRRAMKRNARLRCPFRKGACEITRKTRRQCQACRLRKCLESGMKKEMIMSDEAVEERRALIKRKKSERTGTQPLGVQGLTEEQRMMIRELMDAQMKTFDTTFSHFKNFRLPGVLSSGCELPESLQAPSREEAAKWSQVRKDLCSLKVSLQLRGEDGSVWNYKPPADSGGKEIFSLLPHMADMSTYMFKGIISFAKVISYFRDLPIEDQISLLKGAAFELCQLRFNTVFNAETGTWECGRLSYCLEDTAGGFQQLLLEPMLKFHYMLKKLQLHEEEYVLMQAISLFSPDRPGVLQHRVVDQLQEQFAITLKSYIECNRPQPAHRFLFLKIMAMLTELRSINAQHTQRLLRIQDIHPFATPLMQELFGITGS
Outline: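 HepG2 cells transiently transfected with PXR-pcDNA3 and Cyp3A-Luc reporter, cryopreserved, then thawed into DMEM with 5% charcoal/dextran FBS. Ten concentrations, 1:3 serial dilution, DMSO 0.1% final; 24 h at 37 °C. Luciferase luminescence read. % activation relative to 10 µM rifampicin (total) and DMSO (blank); EC50 and Emax from concentration–%Act plot.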

[2] = molecular target: T1, Nuclear receptor subfamily 1 group I member 2; test: Inhibition of refampicin-mediated PXR activation in HepG2 cells; type: cell-based
Outline: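 HepG2 cells transiently co-transfected with PXR-pcDNA3 and Cyp3A-Luc, cryopreserved and thawed into charcoal/dextran-FBS medium. Co-incubated with 10 µM rifampicin plus compound at ten concentrations (1:3 dilution, 0.1% DMSO final), 24 h at 37 °C; luciferase luminescence. Percent inhibition computed; IC50 and Imax taken from the concentration–%Inh plot.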

[3] = Cytotoxicity against human CRL cells assessed as viability upto 100 uM by MTT assay; type: cell-based; details: read-out: Activity
Outline: (§1)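 MTT viability read-out; cells exposed to a concentration range of drug for 48 h. Three separate experiments, each run in triplicate.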

[4] = system: SK-OV-3; test: Cytotoxicity against human SKOV3 cells assessed as viability upto 100 uM by MTT assay; type: functional; outline: as §1
[5] = system: Caco-2; test: Cytotoxicity against human Caco-2 cells assessed as viability upto 100 uM by MTT assay; type: functional; outline: as §1
[6] = system: LS174T; test: Cytotoxicity against human LS174T cells assessed as viability upto 100 uM by MTT assay; type: functional; outline: as §1
[7] = molecular target: Cytochrome P450 3A4 (Homo sapiens, UniProt P08684); test: Inhibition of CYP3A4 in human liver microsome; type: ADME, microsomes
Outline: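 Pooled human liver microsomes 0.1 mg/mL, midazolam 5 µM, NADPH 1 mM, 5 min reaction. Time-dependent variant: 30 min preincubation without midazolam, then midazolam added for 5 min. 1-Hydroxymidazolam measured against DMSO control; IC50 and maximum inhibition taken from the concentration–%Inh plot.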

Chain of Cytochrome P450 3A4 (P08684 whole entry): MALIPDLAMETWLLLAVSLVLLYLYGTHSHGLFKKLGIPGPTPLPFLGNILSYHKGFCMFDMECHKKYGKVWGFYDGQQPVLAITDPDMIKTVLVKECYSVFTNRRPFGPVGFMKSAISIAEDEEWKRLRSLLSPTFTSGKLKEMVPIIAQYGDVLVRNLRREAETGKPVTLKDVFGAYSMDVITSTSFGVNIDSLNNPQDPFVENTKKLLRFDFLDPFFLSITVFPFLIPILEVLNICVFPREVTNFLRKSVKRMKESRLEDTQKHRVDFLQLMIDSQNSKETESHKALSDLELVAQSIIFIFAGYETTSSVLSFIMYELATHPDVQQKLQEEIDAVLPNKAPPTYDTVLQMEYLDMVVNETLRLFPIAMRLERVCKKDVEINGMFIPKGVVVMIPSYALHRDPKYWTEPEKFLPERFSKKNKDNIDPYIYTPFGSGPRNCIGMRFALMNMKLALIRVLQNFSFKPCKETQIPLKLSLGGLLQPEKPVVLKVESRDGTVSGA

Row | SMILES | Activity [1] [%] | inhibition (INH) [2] [%] | viability [3] [%] | Activity [4] [%] | Activity [5] [%] | Activity [6] [%] | IC50 [7] [µM]
1 | CC(=O)N1CCN(c2ccc(OCC3COC(C)(c4ccc(Cl)cc4Cl)O3)cc2)CC1 (stereo not drawn) | 10 | 109 |  |  |  |  | 
2 | CC(=O)N1CCN(c2ccc(OC[C@H]3CO[C@](Cn4ccnc4)(c4ccc(Cl)cc4Cl)O3)cc2)CC1 [KETOCONAZOLE] |  |  | 65 | 65 | 65 | 65 | 
3 | CC(=O)N1CCN(c2ccc(OC[C@H]3CO[C@@](C)(c4ccc(F)cc4F)O3)cc2)CC1 | 10 | 103 | 98 | 98 | 98 | 98 | > 40
